This is an account of results in PMC10249145 (Cardiovascular & hematological agents in medicinal chemistry, 2023).

What is called IC50 is the point on the concentration scale where inhibition reaches its midpoint.

The test system of assay [1] is human plasma. The settings on record: normal human plasma, positive controls; cited from earlier work.
Assay [2] relates to human plasma. The following applies: normal human plasma, positive controls; cited from earlier work. The source holds these as a separate data set.
The next assay has as its target T1, human FXIIa (Homo sapiens, UniProt P00748).
T1 sequence (P00748 20-615): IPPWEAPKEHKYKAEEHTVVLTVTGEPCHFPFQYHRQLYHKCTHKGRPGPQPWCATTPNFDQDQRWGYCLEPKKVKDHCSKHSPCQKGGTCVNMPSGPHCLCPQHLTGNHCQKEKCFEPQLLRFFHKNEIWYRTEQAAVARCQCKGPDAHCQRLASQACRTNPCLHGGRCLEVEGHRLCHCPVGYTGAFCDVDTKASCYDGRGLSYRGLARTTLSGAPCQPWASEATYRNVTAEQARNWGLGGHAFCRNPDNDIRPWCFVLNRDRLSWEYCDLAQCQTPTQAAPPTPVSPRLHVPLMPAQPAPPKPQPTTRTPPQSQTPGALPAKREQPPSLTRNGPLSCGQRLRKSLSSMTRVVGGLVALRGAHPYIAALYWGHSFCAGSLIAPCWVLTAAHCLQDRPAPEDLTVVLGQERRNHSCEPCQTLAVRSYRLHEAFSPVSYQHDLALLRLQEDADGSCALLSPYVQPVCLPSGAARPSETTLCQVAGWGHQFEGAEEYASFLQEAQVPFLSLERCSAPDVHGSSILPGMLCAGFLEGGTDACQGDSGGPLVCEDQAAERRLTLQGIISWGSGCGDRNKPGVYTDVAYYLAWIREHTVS
As to the kind of experiment: Direct inhibition of human FXIIa, chromogenic substrate hydrolysis assay. The settings on record: for decrease in the inhibition potency: FXIIa IC50 relative to inhibitor 1; for DeltaY (efficacy of inhibition) / HS (Hill slope): pH 7.4, 37 °C; for DeltaY (efficacy of inhibition) / HS (Hill slope) / IC50: ± 1 S.E.; for IC50: Tris-HCl buffer pH 7.4, 37 °C. In kind it is biochemical. The gist of the method:
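Human FXIIa (stock 200 nM) was preincubated for 5 min with test compound or vehicle in Tris-HCl pH 7.4 with NaCl, 2.5 mM CaCl2, 0.1% PEG8000 and 0.02% Tween80 at 37 °C. Spectrozyme FXIIa (stock 5 mM) was then added. Twelve in-well concentrations (500–0.0025 μM) were tested. Residual activity was taken from the initial A405 rate, and a logistic fit gave IC50, efficacy and Hill slope (±1 S.E.).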

Where a name gives a salt, the structure may show the parent alone.

Take `CC1CNc2c(cccc2S(=O)(=O)N[C@@H](CCCNC(=N)N)C(=O)N2CC[C@@H](C)C[C@@H]2C(=O)O)C1` (stereo partly shown) [Argatroban HCl]: the “APTT (EC×1.5)” value in the assay on human plasma [1] is given as ~0.19 μM^b. The “PT (EC×1.5)” value in the assay with human plasma [2] was ~0.13 µM.
For the compound `COC(=O)c1nc(N)n(C(=O)c2ccccc2)n1` [Inhibitor 2, Methyl 5-amino-1-benzoyl-1H-1,2,4-triazole-3-carboxylate], the “decrease in the inhibition potency” value at human FXIIa is listed as ~ 2.2 fold. At human FXIIa (human FXIIa), the “DeltaY (efficacy of inhibition)” value is 92.2 ± 3.1% and the “HS (Hill slope)” value was 1.09 ± 0.14.
As for `CC(C)(C)c1ccc(C(=O)n2ncnc2N)cc1` [Inhibitor 3, (5-amino-1H-1,2,4-triazol-1-yl)(4-(tert-butyl)phenyl)methanone], the “decrease in the inhibition potency” value at human FXIIa turned out to be 77.5 fold. Besides, at human FXIIa (human FXIIa), the “DeltaY (efficacy of inhibition)” value is 82.1 ± 8.1% and the “HS (Hill slope)” value is given as 1.37 ± 0.69.
In turn, `CC(C)(C)c1ccc(C(=O)n2nc(C(=O)O)nc2N)cc1` [Inhibitor 4, 5-amino-1-(4-(tert-butyl)benzoyl)-1H-1,2,4-triazole-3-carboxylic acid] gave an IC50 against human FXIIa (IC50, human FXIIa) of 699 µM. Besides, at human FXIIa (human FXIIa), the “DeltaY (efficacy of inhibition)” value is 122.4 ± 23.4% and the “HS (Hill slope)” value was determined as 1.05 ± 0.55.
On to `CNC(=O)c1nc(N)n(C(=O)c2ccc(C(C)(C)C)cc2)n1` [Inhibitor 5, 5-amino-1-(4-(tert-butyl)benzoyl)-N-methyl-1-1H-1,2,4-triazole-3-carboxamide], for which, at human FXIIa (human FXIIa), the IC50 was found to be 340 ± 30.5 µM, the “DeltaY (efficacy of inhibition)” value amounted to 103 ± 5% and the “HS (Hill slope)” value stood at 1.26 ± 0.27.
`O=C(NC[C@H]1CN(c2ccc(N3CCOCC3=O)cc2)C(=O)O1)c1ccc(Cl)s1` [Rivaroxaban]: the “APTT (EC×1.5)” value in the assay on human plasma [1] is ~0.06 µM. For the same compound, the “PT (EC×1.5)” value with human plasma [2] is ~0.08 µM.
